assay: Antiplatelet activity in rabbit platelet-rich plasma assessed as inhibition of ADP-induced platelet aggregation at 0.1 mM preincubated for 5 mins followed by addition of ADP measured within 5 mins by Borns turbidimetric method; assay type: functional; settings: Oryctolagus cuniculus
Outline: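 Rabbit carotid blood was citrated (3.8%, 9:1). PRP was obtained at 500 g for 10 min and PPP at 3000 g for 10 min. PRP was preincubated in duplicate for 5 min at 37 °C with 0.1 mM compound, plus carboxy-PTIO or BSS where indicated. ADP was then added and maximal light transmission recorded within 5 min, within 3 h of blood collection. Inhibition % was calculated versus control. Mean ± SD of three independent experiments.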

Row | Structure (SMILES) | inhibition at 100 µM
1 | S=c1cc(-c2ccc(OCCCCCN3CCNCC3)cc2)ss1 | 16.8%
2 | CCCCC(OC(=O)CCl)c1ccccc1C(=O)Oc1ccc(/C=C/C(=O)OCCO[N+](=O)[O-])cc1OC (racemic) | 18%
3 | CCCCC(OC(=O)CN1CCN(CCOc2ccc(-c3cc(=S)ss3)cc2)CC1)c1ccccc1C(=O)Oc1ccc(/C=C/C(=O)OCCO[N+](=O)[O-])cc1OC (racemic) | 19.7%
4 | CCCCC(OC(=O)CN1CCN(CCCCCOc2ccc(-c3cc(=S)ss3)cc2)CC1)c1ccccc1C(=O)Oc1ccc(/C=C/C(=O)OCCCCCCO[N+](=O)[O-])cc1OC (racemic) | 19.7%
5 | CCCCC(OC(=O)CN1CCN(CCCOc2ccc(-c3cc(=S)ss3)cc2)CC1)c1ccccc1C(=O)Oc1ccc(/C=C/C(=O)OCCO[N+](=O)[O-])cc1OC (racemic) | 19.7%
6 | CCCCC(OC(=O)CN1CCN(CCOc2ccc(-c3cc(=S)ss3)cc2)CC1)c1ccccc1C(=O)Oc1ccc(/C=C/C(=O)OCCCCO[N+](=O)[O-])cc1OC (racemic) | 19.7%
7 | CCCCC(OC(=O)CN1CCN(CCCCCOc2ccc(-c3cc(=S)ss3)cc2)CC1)c1ccccc1C(=O)Oc1ccc(/C=C/C(=O)OCCCCO[N+](=O)[O-])cc1OC (racemic) | 19.7%
8 | CCCCC(OC(=O)CN1CCN(CCCCCOc2ccccc2)CC1)c1ccccc1C(=O)Oc1ccc(/C=C/C(=O)OCCO[N+](=O)[O-])cc1OC (racemic) | 19.8%
9 | CCCCC(OC(=O)CN1CCN(CCCCCOc2ccc(-c3cc(=S)ss3)cc2)CC1)c1ccccc1C(=O)Oc1ccc(/C=C/C(=O)OC)cc1OC (racemic) | 27.8%
10 | CCCCC(OC(=O)CN1CCN(CCCOc2ccc(-c3cc(=S)ss3)cc2)CC1)c1ccccc1C(=O)Oc1ccc(/C=C/C(=O)OCCCCCCO[N+](=O)[O-])cc1OC (racemic) | 19.7%
11 | CCCCC(OC(=O)CN1CCN(CCCCOc2ccc(-c3cc(=S)ss3)cc2)CC1)c1ccccc1C(=O)Oc1ccc(/C=C/C(=O)OCCO[N+](=O)[O-])cc1OC (racemic) | 19.7%

Reference: ChEMBL document CHEMBL3792374, “Discovery of a ring-opened derivative of 3-n-butylphthalide bearing NO/H2S-donating moieties as a potential anti-ischemic stroke agent” (Eur J Med Chem, 2016)
